The record followed here is ChEMBL document CHEMBL1914324, “Discovery of novel spirocyclic inhibitors of fatty acid amide hydrolase (FAAH). Part 2. Discovery of 7-azaspiro[3.5]nonane urea PF-04862853, an orally efficacious inhibitor of fatty acid amide hydrolase (FAAH) for pain” (Bioorg Med Chem Lett, 2011).

Active and inactive are the calls of the source. The rule behind the calls is not given here.

The target in data set [1] is T1, Fatty-acid amide hydrolase 1 (Homo sapiens) (UniProt O00519).
T1 sequence (whole entry): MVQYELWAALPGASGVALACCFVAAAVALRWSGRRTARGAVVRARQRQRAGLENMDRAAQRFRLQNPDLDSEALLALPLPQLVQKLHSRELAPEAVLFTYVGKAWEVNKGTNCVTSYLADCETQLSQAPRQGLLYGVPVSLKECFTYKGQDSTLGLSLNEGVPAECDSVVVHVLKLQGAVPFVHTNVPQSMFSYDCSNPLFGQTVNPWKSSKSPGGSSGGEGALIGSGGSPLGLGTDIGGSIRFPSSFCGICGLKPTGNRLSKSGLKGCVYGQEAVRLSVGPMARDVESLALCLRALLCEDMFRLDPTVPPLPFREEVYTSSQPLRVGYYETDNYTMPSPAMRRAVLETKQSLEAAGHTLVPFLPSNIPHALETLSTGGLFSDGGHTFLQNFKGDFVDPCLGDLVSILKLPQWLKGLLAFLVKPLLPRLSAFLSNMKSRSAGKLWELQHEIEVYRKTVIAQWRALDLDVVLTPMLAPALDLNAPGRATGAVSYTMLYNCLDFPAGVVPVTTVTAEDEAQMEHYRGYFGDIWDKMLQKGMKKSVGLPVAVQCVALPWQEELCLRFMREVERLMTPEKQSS
Kind of data set: Ratio of Kinact to Ki for human FAAH activity. In a few lines:
(§1)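 kinact/Ki determined against human and rat FAAH. Each value is the average of at least two independent determinations.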

The target in data set [2] is T2, Fatty-acid amide hydrolase 1 (Rattus norvegicus) (UniProt P97612).
T2 sequence (whole entry): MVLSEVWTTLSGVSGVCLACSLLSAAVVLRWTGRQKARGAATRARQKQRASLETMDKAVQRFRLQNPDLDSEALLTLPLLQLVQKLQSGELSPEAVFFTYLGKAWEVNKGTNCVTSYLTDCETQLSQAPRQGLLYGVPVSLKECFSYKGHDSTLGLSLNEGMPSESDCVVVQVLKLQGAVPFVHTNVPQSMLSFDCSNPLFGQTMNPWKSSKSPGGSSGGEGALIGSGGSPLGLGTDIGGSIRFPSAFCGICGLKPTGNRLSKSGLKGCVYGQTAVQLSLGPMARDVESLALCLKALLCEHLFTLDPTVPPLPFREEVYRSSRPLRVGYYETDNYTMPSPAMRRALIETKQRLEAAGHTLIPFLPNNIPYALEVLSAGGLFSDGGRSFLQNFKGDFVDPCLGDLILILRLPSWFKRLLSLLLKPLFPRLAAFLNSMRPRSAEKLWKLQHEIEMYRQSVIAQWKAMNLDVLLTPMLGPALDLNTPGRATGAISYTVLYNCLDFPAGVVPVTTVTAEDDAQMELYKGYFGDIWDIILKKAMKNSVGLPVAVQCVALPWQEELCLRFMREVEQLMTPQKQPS
Briefly: Ratio of Kinact to Ki for rat FAAH activity. The method, boiled down:
as §1

The test system of a further data set is Rattus norvegicus. Briefly: Inhibition of FAAH in rat CFA model at 3 mg/kg, po after 3 hrs. It counts as functional. Conditions: for minimal effective dose: read-out: MED.
Data set [3] can be described thus: Inhibition of cytochrome P450. In kind it is ADME.
The target in data set [4] is Voltage-gated inwardly rectifying potassium channel KCNH2 (Homo sapiens, UniProt Q12809). Kind of data set: Displacement of dofetilide from ERG.
The target in data set [5] is T1, Fatty-acid amide hydrolase 1 (Homo sapiens). Kind of data set: Inhibition of FAAH in human liver proteomes using rhodamine-tagged fluorophosphonate probe at 100 uM by competitive activity-based protein profiling method. In a few lines: (§2)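 Competitive activity-based protein profiling against >200 human serine hydrolases, FAAH included. Compound tested at 100 µM in human brain membrane and soluble liver proteomes. Residual hydrolase activity labelled with a rhodamine-tagged fluorophosphonate probe.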

Data set [6] shares this target. Briefly: Inhibition of FAAH in human brain membrane using rhodamine-tagged fluorophosphonate probe at 100 uM by competitive activity-based protein profiling method. In kind it is cell membranes. The method, boiled down: as §2

Voltage-gated inwardly rectifying potassium channel KCNH2, sequence (Q12809 whole entry): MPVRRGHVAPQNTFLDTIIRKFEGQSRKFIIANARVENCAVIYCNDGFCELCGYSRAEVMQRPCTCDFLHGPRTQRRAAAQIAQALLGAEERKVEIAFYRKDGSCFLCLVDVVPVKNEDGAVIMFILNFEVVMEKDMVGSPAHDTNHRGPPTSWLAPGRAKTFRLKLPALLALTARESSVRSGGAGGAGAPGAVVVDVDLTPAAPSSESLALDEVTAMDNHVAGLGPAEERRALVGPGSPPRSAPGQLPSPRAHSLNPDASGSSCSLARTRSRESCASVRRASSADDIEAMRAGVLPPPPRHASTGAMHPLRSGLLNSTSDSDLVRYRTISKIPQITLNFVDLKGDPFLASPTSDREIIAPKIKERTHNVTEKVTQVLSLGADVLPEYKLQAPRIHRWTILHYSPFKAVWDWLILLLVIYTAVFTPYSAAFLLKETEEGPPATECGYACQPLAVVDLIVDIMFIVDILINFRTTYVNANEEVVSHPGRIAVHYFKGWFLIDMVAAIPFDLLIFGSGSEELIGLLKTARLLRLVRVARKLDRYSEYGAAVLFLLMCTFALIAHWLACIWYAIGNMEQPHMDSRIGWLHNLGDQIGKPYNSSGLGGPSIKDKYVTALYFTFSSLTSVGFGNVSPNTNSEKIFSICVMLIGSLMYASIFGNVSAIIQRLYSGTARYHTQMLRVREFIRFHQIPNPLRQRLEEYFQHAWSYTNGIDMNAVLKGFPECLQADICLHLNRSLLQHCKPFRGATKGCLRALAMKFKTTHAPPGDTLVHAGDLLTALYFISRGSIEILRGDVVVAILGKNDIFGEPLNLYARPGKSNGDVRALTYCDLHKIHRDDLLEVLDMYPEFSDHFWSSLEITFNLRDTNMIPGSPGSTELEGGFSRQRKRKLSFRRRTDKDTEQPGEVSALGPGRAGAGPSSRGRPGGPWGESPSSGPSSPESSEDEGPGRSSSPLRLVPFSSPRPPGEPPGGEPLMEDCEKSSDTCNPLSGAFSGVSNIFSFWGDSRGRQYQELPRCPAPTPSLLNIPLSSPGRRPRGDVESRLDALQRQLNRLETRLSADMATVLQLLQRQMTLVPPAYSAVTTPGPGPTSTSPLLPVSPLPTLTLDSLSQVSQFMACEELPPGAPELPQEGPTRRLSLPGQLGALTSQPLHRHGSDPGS

`Cc1noc(NC(=O)N2CCC3(CC2)CC(c2ccc(C(F)(F)F)cc2)C3)c1C`: the Ratio was found to be 245 M⁻¹ s⁻¹ in data set [1] and 348 M⁻¹ s⁻¹ in data set [2].
Take `Cn1nnnc1NC(=O)N1CCC2(CC1)CC(c1cccc(C(F)(F)F)c1)CO2` (stereo in doubt; form 1) [listing 1 of 2 here]: the minimal effective dose with Rattus norvegicus turned out to be 1 mg/kg. The “inhibition (INH)” value in data set [3] and in data set [4] was “Not Active” in each case.
`Cc1noc(NC(=O)N2CCC3(CC2)CC(c2cccc(OC(F)(F)F)c2)CO3)c1C` (racemic): the Ratio in data set [1] is 1800 M⁻¹ s⁻¹; in data set [2] it was 3110 M⁻¹ s⁻¹.
For `COc1ccc(C2CC3(CCN(C(=O)Nc4onc(C)c4C)CC3)C2)cc1` the same measures were 1760 M⁻¹ s⁻¹ and 585 M⁻¹ s⁻¹.
The corresponding values for `Cc1nnc(NC(=O)N2CCC3(CC2)CC(c2cccc(OC(F)(F)F)c2)C3)o1` are 1530 M⁻¹ s⁻¹ and 2460 M⁻¹ s⁻¹.
For `Cc1noc(NC(=O)N2CCC3(CC2)CC(c2ccc(C(F)(F)F)cc2)CO3)c1C` (racemic) the same measures were 481 M⁻¹ s⁻¹ and 714 M⁻¹ s⁻¹.
In the case of `Cc1noc(NC(=O)N2CCC3(CC2)CC(c2ccccc2)CO3)c1C` (racemic), the values for the Ratio in data set [1] and in data set [2] were 461 M⁻¹ s⁻¹ and 315 M⁻¹ s⁻¹, respectively.
In the case of `Cn1nnnc1NC(=O)N1CCC2(CC1)CC(c1cccc(OC(F)(F)F)c1)CO2` (configuration not stated), the inhibition result in data set [5] and in data set [6] was “Active” in each case. For the same compound, the “activity call (active/not active)” value in the data set with Rattus norvegicus was “Active”. The minimal effective dose in the data set on Rattus norvegicus was 0.1 mg/kg. Besides, the Ratio in data set [1] is 7110 M⁻¹ s⁻¹; in data set [2] it was 4560 M⁻¹ s⁻¹. The “inhibition (INH)” value in data set [3] and in data set [4] was “Not Active” each time.
For the compound `Cc1cccc(C2CC3(CCN(C(=O)Nc4onc(C)c4C)CC3)C2)c1`, the results for the Ratio in data set [1] and in data set [2] were 2870 M⁻¹ s⁻¹ and 1620 M⁻¹ s⁻¹, respectively.
Consider `Cn1nnnc1NC(=O)N1CCC2(CC1)CC(c1ccc(F)c(Cl)c1)C2`, for which the Ratio in data set [1] was determined as 16300 M⁻¹ s⁻¹; in data set [2], 5940 M⁻¹ s⁻¹.
For `Cc1noc(NC(=O)N2CCC3(CC2)CC(c2ccc(F)c(Cl)c2)CO3)c1C` (racemic) the same measures were 1580 M⁻¹ s⁻¹ and 3950 M⁻¹ s⁻¹.
Regarding `Cc1noc(NC(=O)N2CCC3(CC2)CC(c2ccccc2C(F)(F)F)C3)c1C`, in data set [1], the Ratio is 1140 M⁻¹ s⁻¹.
With `Cn1nnnc1NC(=O)N1CCC2(CC1)CC(c1cccc(C(F)(F)F)c1)C2`, the inhibition result in data set [5] and in data set [6] was “Active” throughout. Further, the “activity call (active/not active)” value in the data set with Rattus norvegicus is “Active”. Besides, in the data set on Rattus norvegicus, the minimal effective dose is 1 mg/kg. The Ratio turned out to be 12400 M⁻¹ s⁻¹ in data set [1] and 5750 M⁻¹ s⁻¹ in data set [2]. Further, the “inhibition (INH)” value in data set [3] and in data set [4] was “Not Active” throughout.
`Cn1nnnc1NC(=O)N1CCC2(CC1)CC(c1cccc(OC(F)(F)F)c1)C2`: the inhibition result in data set [5] and in data set [6] was “Active” in each case. In addition, the “activity call (active/not active)” value with Rattus norvegicus was “Active”. Moreover, the minimal effective dose in the data set on Rattus norvegicus is 0.1 mg/kg. In addition, the Ratio amounted to 13200 M⁻¹ s⁻¹ in data set [1] and 4570 M⁻¹ s⁻¹ in data set [2]. The “inhibition (INH)” value in data set [3] and in data set [4] was “Not Active” in each case.
In the case of `Cc1noc(NC(=O)N2CCC3(CC2)CC(c2ccc(Cl)cc2)C3)c1C`, the figures for the Ratio in data set [1] and in data set [2] were 2030 M⁻¹ s⁻¹ and 2070 M⁻¹ s⁻¹, respectively.
With `CCc1c(C)noc1NC(=O)N1CCC2(CC1)CC(c1cccc(OC(F)(F)F)c1)C2`, in data set [1], the Ratio was 338 M⁻¹ s⁻¹.
For the compound `Cc1noc(NC(=O)N2CCC3(CC2)CC(c2cccc(Cl)c2)C3)c1C`, the inhibition result in data set [5] and in data set [6] was “Active” throughout. Besides, the “activity call (active/not active)” value in the data set with Rattus norvegicus was “Active”. The minimal effective dose with Rattus norvegicus came to 1 mg/kg. Also, the Ratio in data set [1] was 3940 M⁻¹ s⁻¹; in data set [2], 3560 M⁻¹ s⁻¹. Also, the “inhibition (INH)” value in data set [3] and in data set [4] was “Not Active” throughout.
`COc1ccccc1C1CC2(CCN(C(=O)Nc3onc(C)c3C)CC2)C1`: the Ratio came out at 2640 M⁻¹ s⁻¹ in data set [1] and 265 M⁻¹ s⁻¹ in data set [2].
The corresponding values for `Cc1noc(NC(=O)N2CCC3(CC2)CC(c2ccccc2)C3)c1C` are 2080 M⁻¹ s⁻¹ and 679 M⁻¹ s⁻¹.
The corresponding values for `Cc1noc(NC(=O)N2CCC3(CC2)CC(c2ccc(C#N)cc2)CO3)c1C` (racemic) are 43.2 M⁻¹ s⁻¹ and 26.1 M⁻¹ s⁻¹.
For `Cc1noc(NC(=O)N2CCC3(CC2)CC(c2ccccc2OC(F)(F)F)C3)c1C` the same measures were 839 M⁻¹ s⁻¹ and 564 M⁻¹ s⁻¹.
Turning to `CCc1noc(NC(=O)N2CCC3(CC2)CC(c2cccc(OC(F)(F)F)c2)C3)c1C`, the Ratio in data set [1] was 1650 M⁻¹ s⁻¹; in data set [2], 1660 M⁻¹ s⁻¹.
On to `Cc1noc(NC(=O)N2CCC3(CC2)CC(c2cccc(Oc4ccc(C(F)(F)F)cn4)c2)C3)c1C`, for which, in data set [2], the Ratio was 9460 M⁻¹ s⁻¹.
In the case of `Cc1noc(NC(=O)N2CCC3(CC2)CC(c2cccc(C(F)(F)F)c2)CO3)c1C` (racemic), the Ratio was 1330 M⁻¹ s⁻¹ in data set [1] and 2680 M⁻¹ s⁻¹ in data set [2].
For `COc1cccc(C2CC3(CCN(C(=O)Nc4onc(C)c4C)CC3)C2)c1` the same measures were 2190 M⁻¹ s⁻¹ and 741 M⁻¹ s⁻¹.
For `CCn1nnnc1NC(=O)N1CCC2(CC1)CC(c1cccc(OC(F)(F)F)c1)C2` the same measures were 6940 M⁻¹ s⁻¹ and 3420 M⁻¹ s⁻¹.
The corresponding values for `Cn1nnnc1NC(=O)N1CCC2(CC1)CC(c1cccc(Cl)c1)CO2` (configuration not stated) are 5600 M⁻¹ s⁻¹ and 1970 M⁻¹ s⁻¹.
With `Cc1noc(NC(=O)N2CCC3(CC2)CC(c2ccc(Cl)c(Cl)c2)CO3)c1C` (racemic), the Ratio in data set [1] is 2430 M⁻¹ s⁻¹; in data set [2] it was 4360 M⁻¹ s⁻¹.
On to `Cc1cc(NC(=O)N2CCC3(CC2)CC(c2cccc(OC(F)(F)F)c2)C3)on1`, for which the Ratio in data set [1] amounted to 113 M⁻¹ s⁻¹.
Regarding `Cc1onc(NC(=O)N2CCC3(CC2)CC(c2cccc(OC(F)(F)F)c2)C3)c1C`, the Ratio is 64 M⁻¹ s⁻¹ in data set [1] and 34.2 M⁻¹ s⁻¹ in data set [2].
For `Cn1nnc(NC(=O)N2CCC3(CC2)CC(c2cccc(OC(F)(F)F)c2)C3)n1` the same measures were 165 M⁻¹ s⁻¹ and 152 M⁻¹ s⁻¹.
For `Cc1noc(NC(=O)N2CCC3(CC2)CC(c2ccc(OC(F)(F)F)cc2)C3)c1C` the same measures were 353 M⁻¹ s⁻¹ and 229 M⁻¹ s⁻¹.
The corresponding values for `Cc1noc(NC(=O)N2CCC3(CC2)CC(c2cccc(Cl)c2)CO3)c1C` (stereo in doubt; form 1) are 2390 M⁻¹ s⁻¹ and 1560 M⁻¹ s⁻¹.
With `Cn1nnnc1NC(=O)N1CCC2(CC1)CC(c1cccc(C(F)(F)F)c1)CO2` (stereo in doubt; form 1) [listing 2 of 2 here], the inhibition entry in data set [5] and in data set [6] was “Active” in each case. Besides, the “activity call (active/not active)” value in the data set with Rattus norvegicus is “Active”. In addition, the Ratio worked out at 4600 M⁻¹ s⁻¹ in data set [1] and 2160 M⁻¹ s⁻¹ in data set [2].
For `Cn1ncnc1NC(=O)N1CCC2(CC1)CC(c1cccc(OC(F)(F)F)c1)C2`, the Ratio in data set [1] was below 10 M⁻¹ s⁻¹.
As for `Cc1noc(NC(=O)N2CCC3(CC2)CC(c2cccc(Cl)c2)CO3)c1C` (stereo in doubt; form 2), the Ratio in data set [1] is 2590 M⁻¹ s⁻¹; in data set [2], 3830 M⁻¹ s⁻¹.
Regarding `Cn1nnnc1NC(=O)N1CCC2(CC1)CC(c1cccc(C(F)(F)F)c1)CO2` (stereo in doubt; form 2), the Ratio in data set [1] came to 3760 M⁻¹ s⁻¹; in data set [2], 2110 M⁻¹ s⁻¹.
The corresponding values for `Cc1noc(NC(=O)N2CCC3(CC2)CC(c2cccc(C(F)(F)F)c2)C3)c1C` are 3060 M⁻¹ s⁻¹ and 3690 M⁻¹ s⁻¹.
On to `Cc1noc(NC(=O)N2CCC3(CC2)CC(c2cccc(Cl)c2)CO3)c1C` (racemic), for which the Ratio in data set [1] was 2040 M⁻¹ s⁻¹; in data set [2], 2670 M⁻¹ s⁻¹.
On to `Cc1noc(NC(=O)N2CCC3(CC2)CC(c2cccc(C#N)c2)CO3)c1C` (racemic), for which the Ratio came out at 243 M⁻¹ s⁻¹ in data set [1] and 999 M⁻¹ s⁻¹ in data set [2].
In the case of `Cc1noc(NC(=O)N2CCC3(CC2)CC(c2ccc(OC(F)(F)F)cc2)CO3)c1C` (racemic), the Ratio in data set [1] stood at 162 M⁻¹ s⁻¹; in data set [2] it was 461 M⁻¹ s⁻¹.
The corresponding values for `Cc1noc(NC(=O)N2CCC3(CC2)CC(c2ccc(Cl)c(Cl)c2)C3)c1C` are 4550 M⁻¹ s⁻¹ and 3470 M⁻¹ s⁻¹.
